Measured values as given in ChEMBL document CHEMBL1806433, “Cytotoxicity of aporphines in human colon cancer cell lines HCT-116 and Caco-2: an SAR study” (Bioorg Med Chem Lett, 2011).

Columns and labels:
Caco-2 [1] = assay: Cytotoxicity against human Caco2 cells after 72 hrs by MTS assay; format: functional, cell-based; conditions: Caco-2, 72 h
Procedure, shortened: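 Caco-2 grown in EMEM with 10% FBS, 1% nonessential amino acids, 1% L-glutamine and 1% antibiotic at 37 °C, 5% CO2. Cells plated at 5000-3,000/well 24 or 48 h before dosing. Serially diluted samples in DMSO (<0.5% in medium) for 72 h. Then MTS plus phenazine methosulfate for 3 h at 37 °C, OD490 read against 0.5% DMSO controls. IC50 reported as mean ± S.D. of three experiments.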

[2] = Cytotoxicity against human CCD-18Co cells after 72 hrs by MTS assay; format: cell-based
Procedure, shortened: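 72 h exposure to serially diluted samples in DMSO (<0.5% in medium), with 0.5% DMSO controls in parallel. MTS reagent with phenazine methosulfate then added for 3 h at 37 °C. Absorbance at 490 nm gives cell number relative to controls. IC50 is the concentration giving 50% growth inhibition, reported as mean ± S.D. of three separate experiments.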

HCT-116 [3] = assay: Cytotoxicity against human HCT116 cells after 72 hrs by MTS assay; format: functional, cell-based; conditions: HCT-116, 72 h
Procedure, shortened: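 HCT-116 kept in McCoy's 5a with 10% FBS, 1% nonessential amino acids, 2% HEPES and 1% antibiotic at 37 °C, 5% CO2. Seeded at 5000-3,000 cells/well 24 or 48 h before treatment. Serial dilutions in DMSO (<0.5% in medium) applied for 72 h. MTS/phenazine methosulfate added for 3 h, OD490 read versus 0.5% DMSO controls. IC50 given as mean ± S.D. of three experiments.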

Caco-2 [4] = assay: Ratio of etoposide IC50 to compound IC50 for human Caco2 cells; format: functional
HCT-116 [5] = assay: Ratio of etoposide IC50 to compound IC50 for human HCT116 cells; format: functional

## COc1cc2c3c(c1OC(=O)c1ccccc1)-c1cc4c(cc1C[C@@H]3N(C)CC2)OCO4
Caco-2 [1]
  IC50: 25.9 µM
[2]
  IC50: 45.1 µM
HCT-116 [3]
  IC50: 25.2 µM

## CCOC(=O)N1CCc2cc(OC)c(OC)c3c2[C@@H]1Cc1cc2c(cc1-3)OCO2
Caco-2 [1]
  IC50: 83.2 µM
[2]
  IC50: 112 µM
HCT-116 [3]
  IC50: 81.4 µM

## CCOC(=O)N1CCc2cc(OC)c(OCc3ccccc3)c3c2[C@@H]1Cc1cc2c(cc1-3)OCO2
Caco-2 [1]
  IC50: 99.8 µM
[2]
  IC50: 110 µM
HCT-116 [3]
  IC50: 93.3 µM

## CCOC(=O)N1CCc2cc(OC)c(OCC)c3c2[C@@H]1Cc1cc2c(cc1-3)OCO2
Caco-2 [1]
  IC50: 73.5 µM
[2]
  IC50: 134 µM
HCT-116 [3]
  IC50: 73.3 µM

## COc1cc([C@@H]2c3cc4c(cc3[C@@H](O[C@@H]3O[C@@H]5CO[C@@H](C)O[C@H]5[C@H](O)[C@H]3O)[C@H]3COC(=O)[C@H]23)OCO4)cc(OC)c1O [ETOPOSIDE]
Caco-2 [1]
  IC50: 18.6 µM
[2]
  IC50: 44.4 µM
HCT-116 [3]
  IC50: 25.5 µM

## COc1cc2c3c(c1OC)-c1cc4c(cc1C[C@@H]3N(C(C)=O)CC2)OCO4
Caco-2 [1]
  IC50: 160 µM
[2]
  IC50: 188 µM
HCT-116 [3]
  IC50: 186 µM

## CCOC(=O)N1CCc2cc(OC)c(O)c3c2[C@@H]1Cc1cc2c(cc1-3)OCO2
Caco-2 [1]
  IC50: 71.7 µM
[2]
  IC50: 128 µM
HCT-116 [3]
  IC50: 72.7 µM

## COc1cc2c3c(c1OC)-c1cc4c(cc1C[C@@H]3N(S(C)(=O)=O)CC2)OCO4
Caco-2 [1]
  IC50: 196 µM
HCT-116 [3]
  IC50: 196 µM

## COc1cc2c(c(-c3ccc4c(c3)OCO4)c1OC)[C@H](C)N(C)CC2
Caco-2 [1]
  IC50: 190 µM
HCT-116 [3]
  IC50: 195 µM

## COc1cc2c(cc1OC)[C@H](Cc1ccc3c(c1)OCO3)N(C)CC2
Caco-2 [1]
  IC50: 191 µM
HCT-116 [3]
  IC50: 191 µM

## CCC(CC)COc1c(OC)cc2c3c1-c1cc4c(cc1C[C@@H]3N(C)CC2)OCO4
Caco-2 [1]
  IC50: 22.8 µM
[2]
  IC50: 50.7 µM
HCT-116 [3]
  IC50: 26.6 µM

## COc1c(Br)c2c3c(c1OC)-c1cc4c(cc1C[C@@H]3N(C)CC2)OCO4
Caco-2 [1]
  IC50: 101 µM
[2]
  IC50: 181 µM
HCT-116 [3]
  IC50: 100 µM

## COc1cc2c3c(c1OC)-c1cc4c(cc1CC3N(C)CC2)OCO4 (centres undefined) [NANTENINE]
Caco-2 [1]
  IC50: 36.2 µM
[2]
  IC50: 56.5 µM
HCT-116 [3]
  IC50: 38.3 µM

## COc1cc2c3c(c1O)-c1cc4c(cc1C[C@@H]3N(C)CC2)OCO4 [DOMESTICINE]
Caco-2 [1]
  IC50: 73.5 µM
Caco-2 [4]
  Ratio IC50: 4
HCT-116 [5]
  Ratio IC50: 3
[2]
  IC50: 134 µM
HCT-116 [3]
  IC50: 73.3 µM

## CCCCCOc1c(OC)cc2c3c1-c1cc4c(cc1C[C@@H]3N(C)CC2)OCO4
Caco-2 [1]
  IC50: 35.3 µM
[2]
  IC50: 73.4 µM
HCT-116 [3]
  IC50: 46.3 µM
